From BindingDB's records for doi:10.1016/j.bmcl.2007.12.018 (Novartis Institute For Biomedical Research, 2008) come the findings set out here.

This test has as its target RAC-alpha serine/threonine-protein kinase (Homo sapiens, UniProt P31749). Kind of test: Inhibition of phosphorylation of T308-PKB in human U87MG cells by ELISA. A digest of the protocol:
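Cell capture ELISA for phospho-T308 PKB in U87MG cells; IC50 determined.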

RAC-alpha serine/threonine-protein kinase, sequence (P31749 whole entry): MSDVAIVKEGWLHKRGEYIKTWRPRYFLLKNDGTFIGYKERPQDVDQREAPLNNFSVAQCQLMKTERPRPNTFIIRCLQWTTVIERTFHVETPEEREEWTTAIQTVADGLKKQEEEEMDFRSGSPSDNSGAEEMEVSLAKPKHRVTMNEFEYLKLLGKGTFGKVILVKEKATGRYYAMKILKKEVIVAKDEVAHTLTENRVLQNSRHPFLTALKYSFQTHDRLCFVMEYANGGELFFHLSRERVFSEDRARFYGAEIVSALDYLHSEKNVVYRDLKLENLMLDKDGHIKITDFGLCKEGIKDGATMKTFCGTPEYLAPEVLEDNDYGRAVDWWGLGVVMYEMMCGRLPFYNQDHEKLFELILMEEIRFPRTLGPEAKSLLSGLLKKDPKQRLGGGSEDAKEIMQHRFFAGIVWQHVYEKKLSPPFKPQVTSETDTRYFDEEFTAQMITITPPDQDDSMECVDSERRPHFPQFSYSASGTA

Molecule `Cn1c(=O)n(-c2ccc(C(C)(C)C#N)cc2)c2c3cc(C#Cc4cccnc4)ccc3ncc21` came in with an IC50 of 33 nM.

In turn, `Cc1nc2cnc3ccc(C#Cc4cccnc4)cc3c2n1-c1ccc(C(C)C#N)cc1` (centres undefined) yielded a 50% inhibitory concentration (IC50) of 45 nM.

In the case of `CCc1nc2cnc3ccc(C#Cc4cccnc4)cc3c2n1-c1ccc(CC#N)cc1`, the half-inhibitory concentration (IC50) stood at 138 nM. Molecule `Cc1nc2cnc3ccc(C#Cc4cccnc4)cc3c2n1-c1ccc(CC#N)cc1` displayed a concentration for half-maximal inhibition (IC50) of 77 nM.
